# Measured values published in ChEMBL document CHEMBL5149972, “Novel Antimalarial Tetrazoles and Amides Active against the Hemoglobin Degradation Pathway in Plasmodium falciparum” (J Med Chem, 2021).
# Columns and labels:
# Plasmodium falciparum [1] = test: Antiplasmodial activity against asexual blood stage Plasmodium falciparum 3D7 infected in human RBC assessed as parasite growth inhibition incubated for 72 hrs by SYBR Green dye based fluorescence assay; assay type: functional, organism-based; conditions: Plasmodium falciparum, 3D7, Erythrocyte, 72 h
# In short: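 Blood-stage cultures at 2% hematocrit, human O+ RBCs, RPMI 1640 + 25 mM HEPES, 0.5% Albumax-I, 23 mM bicarbonate, 92 μM hypoxanthine. Start at 0.5% parasitemia; 72 h at 37°C, 5% CO₂; freeze-thaw, then SYBR Green in saponin/Triton lysis buffer, 4 h RT dark; fluorescence ex 485/em 535 nm. 10-point curves, technical duplicates or triplicates, final 0.5% DMSO; four-parameter fit gives EC₅₀; mean ± std dev of biological replicates.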
# [2] = Kinetic solubility of compound in PBS at pH 2 by HPLC analysis; assay type: physicochemical; conditions: read-out: Kinetic_solubility
# Plasmodium falciparum [3] = test: Antiplasmodial activity against Plasmodium falciparum mature stage V gametocyte assessed as inhibition of female gametocyte formation by luciferase reporter assay; assay type: functional, organism-based
# Plasmodium falciparum [4] = test: Antiplasmodial activity against chloroquine and pyrimethamine resistant Plasmodium falciparum K1 infected in human RBC assessed as parasite growth inhibition incubated for 72 hrs by SYBR Green dye based fluorescence assay; assay type: functional, organism-based; conditions: K1, Erythrocyte
# Plasmodium falciparum [5] = test: Antiplasmodial activity against chloroquine and pyrimethamine resistant Plasmodium falciparum 7G8 infected in human RBC assessed as parasite growth inhibition incubated for 72 hrs by SYBR Green dye based fluorescence assay; assay type: functional, organism-based; conditions: 7G8, Erythrocyte
# Hemozoin = test: Inhibition of Beta-hematin assessed as bis-pyridyl-Fe(III)PPIX complex formation incubated for 5 hrs by NP40 detergent-mediated colorimetric assay
# [6] = Inhibition of hemozoin formation in sorbitol-synchronized early ring stage plasmodium falciparum NF54 trophozoites assessed as fold increase in free heme-Fe level at 3 times EC50 incubated for 32 hrs by flow cytometry analysis; assay type: functional
# In short: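 Trophozoites were saponin-released (0.05%), PBS-washed, counted by flow cytometry, then hypotonically lysed and sonicated. Heme was fractionated with HEPES, SDS, pyridine and NaOH and read as Fe(III)heme–pyridine absorbance against a heme standard curve (fg/cell). Three biological replicates; Student's t-test.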
# Plasmodium falciparum [7] = test: (§1) Antiplasmodial activity against Rac-N-(Pyridin-3-yl(1-(o-tolyl)-1H-tetrazol-5-yl)methyl)-N-(3-(trifluoromethyl)benzyl)Cyclopropanamine resistant Plasmodium falciparum 3D7 clone F2-A10 ring-stage parasite assessed as parasite growth inhibition incubated for 72 hrs by SYBR Green and MitoTracker Deep Red FM dye based flow cytometry; assay type: functional, organism-based
# In short: (§2)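 Clonal 3D7-A10 lines recovered after single-step selection; ring stages at 0.2% parasitemia, 1% hematocrit in RPMI-1640 with 0.5% Albumax. 72 h exposure to a 10-point 2-fold dilution series in duplicate with DMSO controls, final DMSO <0.5%. Survival read by flow cytometry, SYBR Green as nuclear stain and MitoTracker Deep Red FM as vital dye. EC₅₀ and EC₉₀ reported with fold shift relative to parental 3D7-A10.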
# Plasmodium falciparum [8] = test: as §1, with “F2-A11” for “F2-A10”; assay type: functional, organism-based; in short: as §2
# Plasmodium falciparum [9] = test: as §1, with “F2-H12” for “F2-A10”; assay type: functional, organism-based; in short: as §2
smiles,measurement,setting,value
Cc1ccccc1-n1nnnc1C(c1cccnc1)N(Cc1cccc(C(F)(F)F)c1)C1CC1 (racemic),EC50,Plasmodium falciparum [1],380 nM
same,solubility kinetic,[2],12 µg/mL
same,EC50,Plasmodium falciparum [3],> 25000 nM
same,EC50,Plasmodium falciparum [4],360 nM
same,EC50,Plasmodium falciparum [5],180 nM
same,IC50,Hemozoin,76000 nM
same,fold change (FC),[6],6
same,EC50,"Plasmodium falciparum [7]; 3D7 clone F2-A10, 72 h",830 nM
same,EC90,"Plasmodium falciparum [7]; 3D7 clone F2-A10, time 72 hrs",1500 nM
same,EC50,"Plasmodium falciparum [8]; 3D7 clone F2-A11, 72 h",670 nM
same,EC90,"Plasmodium falciparum [8]; 3D7 clone F2-A11, time 72 hrs",1300 nM
same,EC50,"Plasmodium falciparum [9]; 3D7 clone F2-H12, 72 h",640 nM
same,EC90,"Plasmodium falciparum [9]; 3D7 clone F2-H12, time 72 hrs",1300 nM
